This is an account of results in ChEMBL document CHEMBL2417356, “Identification of 2,3-disubstituted pyridines as potent, orally active PDE4 inhibitors” (Bioorg Med Chem, 2013).

Activity calls are given as the source filed them. The rule behind the calls is not given here.

Experiment [1] is filed under the species Cavia porcellus. Description: Inhibition of Hartley guinea pig eosinophil PDE4 assessed as cAMP hydrolysis at 100 nM by two-step radioisotope method relative to control.
Another experiment relates to Mus musculus. Description: Antiinflammatory activity in mouse assessed as inhibition ovalbumin-induced eosinophil infiltration into lung at 10 mg/kg, po administered 30 mins prior to ovalbumin challenge followed by once per day compound administration measured after 2 days relative to vehicle-treated control. The experiment is classed as functional. The method in brief: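 Male mice, 5 weeks old, OVA-sensitized. Dosed orally 30 min before intranasal OVA challenge and once daily for the next 2 days. Challenge given 7 days after the last sensitizing OVA injection, under anaesthesia. Bronchoalveolar lavage under pentobarbital 3 days post-challenge. BALF diluted 10-fold in Turk's solution and living infiltrated cells counted. % inhibition calculated against vehicle group.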

Experiment [2] is described as follows: (§1) Inhibition of Hartley guinea pig eosinophil PDE4 assessed as cAMP hydrolysis by two-step radioisotope method. Further details: species or system Cavia porcellus. The method in brief:
(§2)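 PDE4 purified from eosinophils of male Hartley guinea pigs (~500 g) given 5 mg polymyxin B. Activity measured by a modified two-step radioisotope method with [3H]cAMP substrate, quantifying hydrolyzed cAMP. IC50 taken as the concentration giving 50% inhibition of hydrolysis, from concentration–response curves. Three experiments per agent.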

The subject of experiment [3] is Cavia porcellus. The experiment is described as follows: Bronchodilatory activity in ovalbumin-treated guinea pig at 10 mg/kg, po administered 1 hr prior to ovalbumin challenge relative to vehicle-treated control. The experiment is classed as functional. The method in brief: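 Male guinea pigs OVA-sensitized at 3 weeks old, studied 6 weeks later. Anesthetized, tracheally cannulated and ventilated with room air at 60 strokes/min. Air-overflow measured by the Konzett-Rössler method. Bronchospasm induced by i.v. OVA via hind-paw vein. Peak response taken within 10 min of challenge as % of theoretical maximum. Oral dosing 1 h before challenge; % inhibition against vehicle.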

For experiment [4], the species on record is Cavia porcellus. Described as §1. The method in brief: as §2

For the compound `Brc1cccc(Sc2ncccc2OCCCCc2cccnc2)c1`, the inhibition in the experiment listed under Cavia porcellus [1] is 5%. As to `COc1ccc(C2CNC(=O)C2)cc1OC1CCCC1` (centres undefined) [ROLIPRAM], the inhibition in vivo at 10 mg/kg in the experiment on Mus musculus was found to be 39%. In experiment [2], the 50% inhibitory concentration (IC50) is 54 nM. With `Brc1cccc(Sc2ncccc2OCCCc2ccncc2)c1`, in the experiment with Mus musculus, the inhibition in vivo at 10 mg/kg was 50%. Further, the inhibition in the experiment listed under Cavia porcellus [1] is 80%. The compound also showed an Activity in the experiment with Cavia porcellus [3] of 77%. Further, in experiment [2], the IC50 was 34 nM. In the case of `Brc1cccc(Sc2ncccc2OCCc2ccncc2)c1`, the inhibition in the experiment filed under Cavia porcellus [1] turned out to be 56%.

Consider `N#CCCCOc1cccnc1Sc1cccc(Br)c1`, for which the IC50 in experiment [2] turned out to be 104 nM.

Take `O=C(c1cccc(Br)c1)c1ccccn1`: the inhibition entry in the experiment filed under Cavia porcellus [4] was “inactive”. Turning to `Brc1cccc(Sc2ncccc2OCCCc2ccccn2)c1`, the inhibition in the experiment listed under Cavia porcellus [1] was 10%. As to `Brc1cccc(Sc2ncccc2OCCCCc2ccncc2)c1`, the inhibition in the experiment filed under Cavia porcellus [1] came to 3%. Consider `Brc1cccc(Sc2ncccc2OCCCc2cccnc2)c1`, for which, in the experiment listed under Cavia porcellus [1], the inhibition turned out to be 69%. On the same count and under the same terms, the value for `Brc1cccc(Sc2ncccc2OCCc2cccnc2)c1` was 60%.
